Source: ChEMBL document CHEMBL3244297, “In vitro antiplaque properties of a series of alkyl bis(biguanides)” (1978)

Experiments:
Assay type in all cases: functional
Actinomyces naeslundii [1] = assay: Antiplaque activity against Actinomyces naeslundii ATCC 12104 assessed as growth inhibition of adherent cells on saliva coated bovine tooth slabs
Summary of the method: (§1)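 Tooth slabs were treated with the test agents at a series of molar concentrations. The value is the lowest molar concentration (M × 10⁴) that gave >90% inhibition of growth of adherent cells, based on triplicate sets.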

Streptococcus mutans [2] = assay: Antiplaque activity against wild type Streptococcus mutans 6715-13 assessed as growth inhibition of adherent cells on saliva coated bovine tooth slabs; summary of the method: as §1
Actinomyces viscosus [3] = assay: Antiplaque activity against Actinomyces viscosus M-100-2000 assessed as growth inhibition of adherent cells on saliva coated bovine tooth slabs; summary of the method: as §1
Streptococcus mutans [4] = assay: Antibacterial activity against wild type Streptococcus mutans 6715-13 assessed as growth inhibition by tube dilution assay
Summary of the method: (§2)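 Standard tube dilution assay, modified so that adherent cells were dispersed before cell density was read spectrophotometrically at 540 nm. The value is the minimum inhibitory concentration, given in molar units.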

Actinomyces naeslundii [5] = assay: Antibacterial activity against Actinomyces naeslundii ATCC 12104 assessed as growth inhibition by tube dilution assay; summary of the method: as §2
Actinomyces viscosus [6] = assay: Antibacterial activity against Actinomyces viscosus M-100-2000 assessed as growth inhibition by tube dilution assay; summary of the method: as §2

SMILES	MIC>90 (Actinomyces naeslundii [1]) [×10⁻⁴ M]	MIC>90 (Streptococcus mutans [2]) [×10⁻⁴ M]	MIC>90 (Actinomyces viscosus [3]) [×10⁻⁴ M]	MIC (Streptococcus mutans [4]) [µM]	MIC (Actinomyces naeslundii [5]) [µM]	MIC (Actinomyces viscosus [6]) [µM]
N=C(NCCCCCCNC(=N)NC(=N)Nc1ccc(Cl)cc1)NC(=N)Nc1ccc(Cl)cc1.O=C(O)[C@H](O)[C@@H](O)[C@H](O)[C@H](O)CO	>100	10	>10	10	10	10
CCCCCC(CC)CNC(=N)NC(=N)NCCCCNC(=N)NC(=N)NCC(CC)CCCCC.Cl (stereo not given)	0.5	100	10	10	10	10
CCCCCCCCCNC(=N)NC(=N)NCCCCNC(=N)NC(=N)NCCCCCCCCC.Cl	1	70	10	100	10	10
CCCCCCCCNC(=N)NC(=N)NCCCCCCNC(=N)NC(=N)NCCCCCCCC.Cl	0.5	8	5	10	10	10
CCCCCCCNC(=N)NC(=N)NCCCCCCCCNC(=N)NC(=N)NCCCCCCC.Cl	0.5	>10	>10	10	10	10
CCCCCCNC(=N)NC(=N)NCCCCCCCCCCNC(=N)NC(=N)NCCCCCC.Cl	0.5	10	>10	10	10	10
CCCCCCCNC(=N)NC(=N)NCCCCCCNC(=N)NC(=N)NCCCCCCC.Cl	0.5	50	>10	10	10	1
CCCCCCNC(=N)NC(=N)NCCCCCCCCNC(=N)NC(=N)NCCCCCC.Cl	1	3	>10	10	10	1
CCCCCCNC(=N)NC(=N)NCCCCCCNC(=N)NC(=N)NCCCCCC.Cl	0.8	100	0.8	10	10	1
CCCCC(CC)CNC(=N)NC(=N)NCCCCCCNC(=N)NC(=N)NCC(CC)CCCC.Cl.Cl (stereo not given) [ALEXIDINE DIHYDROCHLORIDE]	5	>100	0.5	10	10	0.1
